Experimental data reported in paper PMC8268672 (Bioorganic Chemistry, 2021).
Converted amounts (≈) assume the structure as drawn.

Columns and labels:
Assay type in all cases: cell-based
[1] = tested on: Pseudomonas aeruginosa (MCCB 0035); experiment: MIC, broth microdilution; conditions: read-out: Minimum inhibitory concentration (MIC), PA
In short: (§1)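 Broth microdilution per CLSI in Mueller-Hinton broth, using two-fold serial dilutions of test compound and reference drugs from 512 to 0.25. Bacterial broth cultures were grown 2-6 h to 0.5 McFarland turbidity, then diluted with sterile solution to the final inoculum. MIC is reported in µg/mL.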

[2] = tested on: Aspergillus fumigatus (NCIM 2081); experiment: MIC, broth microdilution; conditions: NCIM2081, read-out: Minimum inhibitory concentration (MIC), AF
In short: (§2)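 Antifungal MICs by CLSI broth microdilution in Sabouraud liquid medium. Test compounds and standard drugs are serially diluted two-fold from 512 to 0.25. The fungal broth culture is grown 24 h at 35 °C to a 0.5 McFarland turbidity, then adjusted with sterile solution to the final inoculum.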

[3] = tested on: Staphylococcus aureus (ATCC 29213); experiment: Agar disk diffusion, inhibition zone; conditions: 100 µg/8 mm disc, triplicate, mean ± SD
In short: (§3)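 Agar disk diffusion on Mueller-Hinton agar plates seeded with a standard bacterial suspension. Test compound stock in DMSO, diluted with distilled water; 8 mm sterile filter-paper discs soaked in the solution. Ampicillin was the reference. Plates incubated at 35 °C for 24 h, in triplicate. Read-out is the average inhibition-zone diameter (mm) around each disc.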

[4] = tested on: Streptococcus pneumonia (ATCC 49619); experiment: Agar disk diffusion, inhibition zone; conditions: 100 µg/8 mm disc, triplicate, mean ± SD
[5] = tested on: Pseudomonas aeruginosa (MCCB 0035); experiment: Agar disk diffusion, inhibition zone; conditions: 100 µg/8 mm disc, triplicate, mean ± SD
[6] = tested on: Cryptococcus neoformans (ATCC 9011); experiment: MIC, broth microdilution; conditions: ATCC9011, read-out: Minimum inhibitory concentration (MIC), CN
In short: as §2

[7] = tested on: Lactobacillus casei (NCIM-2651); experiment: Agar disk diffusion, inhibition zone; conditions: 100 µg/8 mm disc, triplicate, mean ± SD
[8] = tested on: Klebsiella aerogenes (NCIM-2098); experiment: Agar disk diffusion, inhibition zone; conditions: 100 µg/8 mm disc, triplicate, mean ± SD
[9] = tested on: Klebsiella aerogenes (NCIM-2098); experiment: MIC, broth microdilution; conditions: NCIM2098, read-out: Minimum inhibitory concentration (MIC), KA
In short: (§4)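 Antibacterial MICs by CLSI broth microdilution in Mueller-Hinton broth. Test compounds and standard drugs are serially diluted two-fold from 512 to 0.25. The bacterial broth culture is grown 2-6 h to a 0.5 McFarland turbidity, then adjusted with sterile solution to the final inoculum.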

[10] = tested on: Aspergillus niger (NCIM 2191); experiment: Agar disk diffusion, inhibition zone; conditions: 100 µg/8 mm disc, triplicate, mean ± SD
In short: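 For the fungal strain, discs soaked in test compound solution (DMSO stock diluted with distilled water) sat on seeded Mueller-Hinton agar. Clotrimazole was the reference. Incubation ran 48 h at 35 °C, in triplicate. Zone of growth inhibition recorded in mm as the mean diameter around each disc.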

[11] = tested on: Candida albicans (NCIM 2087); experiment: Agar disk diffusion, inhibition zone; conditions: 100 µg/8 mm disc, triplicate, mean ± SD
[12] = tested on: Candida albicans (NCIM 2087); experiment: MIC, broth microdilution; conditions: NCIM2087, read-out: Minimum inhibitory concentration (MIC), CA
In short: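 CLSI broth microdilution in Sabouraud liquid medium, with test compound two-fold serially diluted from 512 to 0.25. Fungal broth culture grown 24 h at 35 °C to 0.5 McFarland turbidity, then adjusted with sterile solution to a final […] inoculum. MIC expressed in µg/mL.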

[13] = tested on: Escherichia coli (ATCC 8739); experiment: MIC, broth microdilution; conditions: ATCC8739, read-out: Minimum inhibitory concentration (MIC), EC
In short: as §1

[14] = tested on: Staphylococcus aureus (ATCC 29213); experiment: MIC, broth microdilution; conditions: ATCC29213, read-out: Minimum inhibitory concentration (MIC), SA
In short: as §4

[15] = tested on: Escherichia coli (ATCC 8739); experiment: Agar disk diffusion, inhibition zone; conditions: 100 µg/8 mm disc, triplicate, mean ± SD
In short: as §3

[16] = tested on: Bacillus cereus (NCIM-2458); experiment: MIC, broth microdilution; conditions: NCIM2458, read-out: Minimum inhibitory concentration (MIC), BC
In short: as §1

[17] = tested on: Aspergillus fumigatus (NCIM 2081); experiment: Agar disk diffusion, inhibition zone; conditions: 100 µg/8 mm disc, triplicate, mean ± SD
[18] = tested on: Bacillus cereus (NCIM-2458); experiment: Agar disk diffusion, inhibition zone; conditions: 100 µg/8 mm disc, triplicate, mean ± SD
[19] = tested on: Cryptococcus neoformans (ATCC 9011); experiment: Agar disk diffusion, inhibition zone; conditions: 100 µg/8 mm disc, triplicate, mean ± SD
[20] = tested on: Salmonella typhimurium (NCIM-2501); experiment: Agar disk diffusion, inhibition zone; conditions: 100 µg/8 mm disc, triplicate, mean ± SD
[21] = tested on: Aspergillus niger (NCIM 2191); experiment: MIC, broth microdilution; conditions: NCIM2191, read-out: Minimum inhibitory concentration (MIC), AN
In short: as §2

| MIC [1] [mg/L] | MIC [2] [mg/L] | MIC [6] [mg/L] | MIC [9] [mg/L] | MIC [12] [mg/L] | MIC [13] [mg/L] | MIC [14] [mg/L] | MIC [16] [mg/L] | SMILES | Diameter of growth inhibition zone, SA [3] [mm] | Diameter of growth inhibition zone, SP [4] [mm] | Diameter of growth inhibition zone, PA [5] [mm] | Diameter of growth inhibition zone, LC [7] [mm] | Diameter of growth inhibition zone, KA [8] [mm] | Diameter of growth inhibition zone, AN [10] [mm] | Diameter of growth inhibition zone, CA [11] [mm] | Diameter of growth inhibition zone, EC [15] [mm] | Diameter of growth inhibition zone, AF [17] [mm] | Diameter of growth inhibition zone, BC [18] [mm] | Diameter of growth inhibition zone, CN [19] [mm] | Diameter of growth inhibition zone, ST [20] [mm] | also measured |
| --- | --- | --- | --- | --- | --- | --- | --- | --- | --- | --- | --- | --- | --- | --- | --- | --- | --- | --- | --- | --- | --- |
| 32 (≈ 91.1 µM) | 8 (≈ 22.8 µM) | 16 (≈ 45.5 µM) | 32 (≈ 91.1 µM) | 16 (≈ 45.5 µM) | 16 (≈ 45.5 µM) | 16 (≈ 45.5 µM) | 16 (≈ 45.5 µM) | Cc1ccc(S(=O)(=O)N2C(=O)CSC2c2cccc(F)c2)cc1 (stereo not drawn) [5i, 2-(3-Fluorophenyl)-3-[(4-methylphenyl)sulfonyl]-1,3-thiazolidin-4-one] | 17 ± 0.53 | 12 ± 0.4 | 18 ± 0.23 | 18 ± 1.62 | 12 ± 0.4 | 11 ± 0.9 | 15 ± 0.32 | 22.8 ± 0.63 | 15 ± 0.6 | 14 ± 0.9 | 14 ± 1.3 | 10 ± 0.76 | MIC [21]: 32 mg/L (≈ 91.1 µM) |
| 16 (≈ 43.5 µM) | 64 (≈ 174 µM) | 32 (≈ 87 µM) | 8 (≈ 21.7 µM) | 16 (≈ 43.5 µM) | 8 (≈ 21.7 µM) | 32 (≈ 87 µM) | 32 (≈ 87 µM) | Cc1ccc(S(=O)(=O)N2C(=O)CSC2c2cccc(Cl)c2)cc1 (stereo not drawn) [5f, 2-(3-Chlorophenyl)-3-[(4-methylphenyl)sulfonyl]-1,3-thiazolidin-4-one] | 20 ± 1.2 | 18 ± 0.7 | 18 ± 0.56 | 14 ± 0.6 | 18 ± 0.23 | 11.2 ± 0.6 | 12 ± 0.35 | 18 ± 0.23 | 11.8 ± 1.5 | 12 ± 2.2 | 10 ± 0.7 | 14 ± 0.2 | MIC [21]: 16 mg/L (≈ 43.5 µM) |
|  | 1 (≈ 2.9 µM) | 2 (≈ 5.8 µM) |  | 4 (≈ 11.6 µM) |  |  |  | Clc1ccccc1C(c1ccccc1)(c1ccccc1)n1ccnc1 [CL, Clotrimazole, reference compound] |  |  |  |  |  | 23 | 24 |  | 22 |  | 19 |  | MIC [21]: 16 mg/L (≈ 46.4 µM) |
| 32 (≈ 77.6 µM) | 64 (≈ 155 µM) | 128 (≈ 310 µM) | 64 (≈ 155 µM) | 32 (≈ 77.6 µM) | 16 (≈ 38.8 µM) | 32 (≈ 77.6 µM) | 64 (≈ 155 µM) | Cc1ccc(S(=O)(=O)N2C(=O)CSC2c2ccccc2Br)cc1 (stereo not drawn) [5b, 2-(2-Bromophenyl)-3-[(4-methylphenyl)sulfonyl]-1,3-thiazolidin-4-one] | 16 ± 1.1 | 08 ± 0.7 | 15 ± 0.93 | 10 ± 0.6 | 10 ± 0.5 | 10.8 ± 0.51 | 11.6 ± 0.65 | 14 ± 0.56 | 10 ± 0.9 | 10 ± 0.34 | 7.2 ± 0.3 | 12 ± 0.7 | MIC [21]: 64 mg/L (≈ 155 µM) |
| 4 (≈ 9.7 µM) | 16 (≈ 38.8 µM) | 32 (≈ 77.6 µM) | 8 (≈ 19.4 µM) | 16 (≈ 38.8 µM) | 4 (≈ 9.7 µM) | 16 (≈ 38.8 µM) | 32 (≈ 77.6 µM) | Cc1ccc(S(=O)(=O)N2C(=O)CSC2c2ccc(Br)cc2)cc1 (stereo not drawn) [5d, 2-(4-Bromophenyl)-3-[(4-methylphenyl)sulfonyl]-1,3-thiazolidin-4-one] | 21 ± 2.3 | 10 ± 1.6 | 20 ± 1.1 | 18 ± 0.44 | 18 ± 0.3 | 11.8 ± 0.66 | 12.9 ± 0.5 | 20 ± 0.9 | 9.8 ± 0.5 | 12 ± 0.4 | 17 ± 1.0 | 14 ± 0.6 | MIC [21]: 32 mg/L (≈ 77.6 µM) |
| 4 (≈ 11.4 µM) |  |  | 8 (≈ 22.9 µM) |  | 1 (≈ 2.86 µM) | 2 (≈ 5.72 µM) | 4 (≈ 11.4 µM) | CC1(C)S[C@@H]2[C@H](NC(=O)[C@H](N)c3ccccc3)C(=O)N2[C@H]1C(=O)O [AA, Ampicillin, reference compound] | 21 | 17 | 17 | 20 | 17 |  |  | 18 |  | 19 |  | 18 |  |
| 32 (≈ 91.6 µM) | 64 (≈ 183 µM) | 128 (≈ 366 µM) | 16 (≈ 45.8 µM) | 16 (≈ 45.8 µM) | 16 (≈ 45.8 µM) | 64 (≈ 183 µM) | 128 (≈ 366 µM) | Cc1ccc(S(=O)(=O)N2C(=O)CSC2c2cccc(O)c2)cc1 (stereo not drawn) [5l, 2-(3-Hydroxyphenyl)-3-[(4-methylphenyl)sulfonyl]-1,3-thiazolidin-4-one] | 14 ± 1.2 | 10 ± 0.5 | 16 ± 1.5 | 12 ± 1.6 | 14 ± 0.4 | 14 ± 1.5 | 17 ± 0.5 | 17.8 ± 1.1 | 12 ± 2.3 | 08 ± 0.5 | 12 ± 1.4 | 10 ± 0.3 | MIC [21]: 64 mg/L (≈ 183 µM) |
| 64 (≈ 184 µM) | 128 (≈ 368 µM) | 128 (≈ 368 µM) | 128 (≈ 368 µM) | 64 (≈ 184 µM) | 64 (≈ 184 µM) | 64 (≈ 184 µM) | 128 (≈ 368 µM) | Cc1ccc(S(=O)(=O)N2C(=O)CSC2c2ccccc2C)cc1 (stereo not drawn) [5r, 2-(2-Methylphenyl)-3-[(4-methylphenyl)sulfonyl]-1,3-thiazolidin-4-one] | 14 ± 1.1 | 08 ± 0.8 | 16 ± 1.9 | 10 ± 0.7 | 08 ± 0.3 | 9.8 ± 0.9 | 10 ± 0.6 | 15 ± 0.69 | 9.6 ± 0.9 | 08 ± 0.4 | 11 ± 0.7 | 08 ± 0.6 | MIC [21]: 64 mg/L (≈ 184 µM) |
